# Columns and labels:
# [1] = organism: Mus musculus; assay: Latency to the onset of generalized clonic epileptic seizures by picrotoxin was measured and evaluated as a percent of the control in mice.; assay type: functional; design: concentration or dose not given beside the values
# Outline: (§1)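 Male ddY mice (20–30 g) were given compound i.p. at 200 mg/kg as a suspension in pH 7.4 isotonic phosphate buffer with 1% CMC-Na, 15 min before s.c. picrotoxin 5 mg/kg. Dosing volume was 0.1 mL/10 g, and controls received vehicle. Latency to generalized clonic seizure and survival time were each expressed as % of control.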
# [2] = organism: Mus musculus; assay: Latency to the protection against lethality by picrotoxin was measured and evaluated as a percent of the control in mice.; assay type: functional; design: concentration or dose not given beside the values; outline: as §1
# [3] = organism: Mus musculus; assay: Survival ratio was calculated for determination of dose dependency.; assay type: functional
# Outline: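 In male ddY mice (20–30 g), compound was given i.p. at varied doses as a suspension in pH 7.4 isotonic phosphate buffer with 1% CMC-Na, 15 min before s.c. picrotoxin 5 mg/kg. Dosing volume was 0.1 mL/10 g. Over 2 h of observation, the fraction of mice surviving was recorded at each dose to define dose dependency.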
# [4] = Apparent partition coefficient between 1-octanol and pH 5.0 phosphate buffer (0.1 M) at 37 degrees Centigrade.; assay type: physicochemical; settings: 1-octanol/phosphate buffer, read-out: LogD5.0
# Outline: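 Final drug concentration 2 mM. The value is reported as the log of the apparent partition coefficient.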
# [5] = test system: Mus musculus; assay: Onset for sleeping time after administration in mice induced by sodium pentobarbital; assay type: functional
# Outline: (§2)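 Male ddY mice (20–30 g) are dosed i.p. at 50 mg/kg as a suspension in pH 7.4 isotonic phosphate buffer with 1% CMC-Na (0.1 mL/10 g), 30 min before i.p. sodium pentobarbital (45 mg/kg). Loss of righting reflex and sleeping time are recorded per mouse. Mean ± SEM; Student's t test versus control.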
# [6] = test system: Mus musculus; assay: Sleeping time in mice after administration in mice induced by sodium pentobarbital; assay type: functional; outline: as §2
# [7] = organism: Mus musculus; assay: Degradation rate constant in biological media of mouse brain homogenates.; assay type: ADME, organism-based
# Outline: (§3)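 Tissues come from male ddY mice (20–30 g) and male Wistar rats (200–250 g). Liver and brain are homogenized at 0–5 °C to 40% in pH 7.4 isotonic phosphate buffer and spun at 2500g for 15 min; the supernatant is used. Plasma is also used. A 0.1 M acetonitrile stock gives 1 mM final. Incubation at 37 ± 0.2 °C; apparent rate constant in h⁻¹.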
# [8] = organism: Mus musculus; assay: Degradation rate constant in biological media of mouse liver homogenates.; assay type: ADME, organism-based; outline: as §3
# [9] = organism: Rattus norvegicus; assay: Degradation rate constant in biological media of rat brain homogenates.; assay type: ADME, organism-based; outline: as §3
# [10] = organism: Rattus norvegicus; assay: Degradation rate constant in biological media of rat liver homogenates.; assay type: ADME, organism-based; outline: as §3
# [11] = organism: Rattus norvegicus; assay: Degradation rate constant in biological media of rat plasma homogenates.; assay type: ADME, organism-based; outline: as §3
# [12] = Degradation rate constant in the buffer solution(pH 7.4) was studied as a measure of the stability of the compound.; assay type: physicochemical
# Outline: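 A 0.1 M acetonitrile stock is added to preheated pH 7.4 phosphate buffer (0.1 M total, ionic strength 0.3 with NaCl) to 1 mM at 37 ± 0.2 °C. Aliquots are sampled over time. Pseudo-first-order fit gives the apparent rate constant in h⁻¹.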
# [13] = organism: Mus musculus; assay: Compounds were evaluated for the effect on electroconvulsive-shock-induced disruption (ECS) of the memory of passive avoidance response (antiamnesic activity) in mice and expressed as latency.; assay type: functional
# Outline: (§4)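 Male ddY mice (20–25 g) are dosed i.p. at 200 mg/kg as a suspension in pH 7.4 isotonic phosphate buffer with 1% CMC-Na (0.1 mL/10 g), 60 min before training. A two-compartment step-through box is used: lighted compartment, darkened compartment with grid floor, 30 V foot shock. Memory is disrupted by electroconvulsive shock. Mean ± SEM; Student's t test versus the ECS group.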
# [14] = organism: Mus musculus; assay: Compounds were evaluated for the effect on electroconvulsive-shock-induced disruption (ECS) of the memory of passive avoidance response (antiamnesic activity) in mice and expressed as learning time.; assay type: functional; outline: as §4
# [15] = organism: Mus musculus; assay: Compounds were evaluated for the effect on electroconvulsive-shock-induced disruption (ECS) of the memory of passive avoidance response (anti-amnesic activity) in mice and expressed as latency.; assay type: functional; outline: as §4
# [16] = Solubility in pH 5.0 phosphate buffer (0.1 M) at 37 degrees Centigrade; Miscible; assay type: physicochemical
Compound,Latency to clonic seizure onset (% of control) [1] [%],Survival time [2] [%],Survival ratio [3],logD [4],Onset for sleep [5] [min],Sleeping time [6] [min],Degradation rate constant [7] [h⁻¹],Degradation rate constant [8] [h⁻¹],Degradation rate constant [9] [h⁻¹],Degradation rate constant [10] [h⁻¹],Degradation rate constant [11] [h⁻¹],Degradation rate constant [12] [h⁻¹],Latency [13] [s],Learning time [14] [s],Latency [15] [s],Saq [16],"Onset for sleep, min [5]"
CCCCCCCCCCCC(=O)NCCCC(=O)O,493,388,60,–,–,–,–,–,–,–,–,–,–,–,–,–,–
NCCCC(=O)O [GAMMA-AMINOBUTYRIC ACID],115,112,–,-3.33,10.1,25.7,–,–,–,–,–,–,–,–,–,–,–
CCCCCCCCCCCC(=O)N1CCCC1=O,129,494,80,5.05,9.6,47.4,0.155,0.789,0.233,1.23,0.016,0.007,278.8,19.4,–,–,–
CCCC(=O)N1CCCC1=O,92,142,0,1.18,7.2,92,0.016,1.35,0.016,3.11,0.054,0.006,–,–,–,–,–
CCC(=O)N1CCCC1=O,104,112,0,–,–,–,–,–,–,–,–,–,–,–,–,–,–
CCCCCCC(=O)N1CCCC1=O,124,116,0,3.04,7.9,61.8,0.086,11.9,0.075,14.6,0.056,0.012,–,20.4,240.6,–,–
CC(=O)N1CCCC1=O,97,144,0,-0.05,6.9,38.2,0.01,0.221,0.014,0.097,0.028,0.015,101.7,15.3,–,Miscible,–
O=C1CCCN1 [2-PYRROLIDONE],107,102,0,–,10.2,24.8,0.002,0.034,0.016,0.03,0.018,< 0.0001,–,–,–,Miscible,–
CC(C)(C)C(=O)N1CCCC1=O,101,120,0,–,–,–,–,–,–,–,–,–,–,–,–,–,–
O=C1CCCN1C(=O)c1ccccc1,114,93,0,–,–,–,–,–,–,–,–,–,–,–,–,–,–
CCC1(C)CC(=O)NC1=O (stereo unspecified) [ETHOSUXIMIDE],792,577,100,–,–,–,–,–,–,–,–,–,–,–,–,–,–
CCCC(CCC)C(=O)O [VALPROIC ACID],171,472,63,–,–,36.4,–,–,–,–,–,–,–,–,–,–,10
CCCCC(=O)N1CCCC1=O,78,107,0,–,–,–,–,–,–,–,–,–,–,–,–,–,–
O=C1CCCN1C(=O)Cc1ccccc1,106,281,33,–,–,–,–,–,–,–,–,–,–,–,–,–,–
O=C(O)CCC(=O)N1CCCC1=O,113,93,0,–,–,–,–,–,–,–,–,–,–,–,–,–,–
CCCCCCCCCC(=O)N1CCCC1=O,302,364,50,4.33,–,–,0.326,2.53,0.381,2.87,0.025,0.008,–,–,–,–,–

# From ChEMBL document CHEMBL1125242, “Synthesis and anticonvulsant activity of 1-acyl-2-pyrrolidinone derivatives” (J Med Chem, 1991)
